Data reported in ChEMBL document CHEMBL1811797, “Evolution from a natural flavones nucleus to obtain 2-(4-Propoxyphenyl)quinoline derivatives as potent inhibitors of the S. aureus NorA efflux pump” (J Med Chem, 2011).
Converted amounts (≈) assume the structure as drawn. The source made the active and inactive calls. The rule behind the calls is not given here.

Columns and labels:
[1] = biological target: T1, Quinolone resistance protein NorA (Staphylococcus aureus) (UniProt P0A0J7); assay: Inhibition of NorA in Staphylococcus aureus 1199B assessed as inhibition of ethidium bromide efflux at 50 uM by fluorimetry
T1 sequence (whole entry): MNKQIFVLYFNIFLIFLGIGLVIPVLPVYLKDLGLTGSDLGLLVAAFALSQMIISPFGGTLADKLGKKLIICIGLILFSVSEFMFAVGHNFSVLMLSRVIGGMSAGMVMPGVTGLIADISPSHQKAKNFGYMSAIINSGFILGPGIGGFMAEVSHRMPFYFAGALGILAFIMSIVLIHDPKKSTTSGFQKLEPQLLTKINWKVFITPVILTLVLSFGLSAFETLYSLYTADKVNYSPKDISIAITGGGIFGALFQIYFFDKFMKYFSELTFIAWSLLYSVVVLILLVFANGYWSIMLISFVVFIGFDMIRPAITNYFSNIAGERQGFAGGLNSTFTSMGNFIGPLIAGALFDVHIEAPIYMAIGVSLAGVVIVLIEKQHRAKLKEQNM
Method in brief: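 Fluorometric measurement of EtBr loss from norA-overexpressing SA-1199B, with compounds screened at 50 μM. Performed in duplicate; value is mean total efflux over a 5 min time course, expressed as percent inhibition.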

Staphylococcus aureus [2] = assay: Antibacterial activity against NorA-expressing Staphylococcus aureus 1199B by M7-A7 CLSI microdilution method; format: functional
Staphylococcus aureus [3] = assay: Antibacterial activity against wild-type Staphylococcus aureus ATCC 25923 by M7-A7 CLSI microdilution method; format: functional
Staphylococcus aureus [4] = assay: Antibacterial activity against Staphylococcus aureus K1902 bearing norA-deficient mutation by M7-A7 CLSI microdilution method; format: functional
Staphylococcus aureus [5] = assay: Antibacterial activity against Staphylococcus aureus K2378 bearing norA++ efficient mutation by M7-A7 CLSI microdilution method; format: functional
Staphylococcus aureus [6] = assay: Antibacterial activity against wild-type norA expressing Staphylococcus aureus 1199 by M7-A7 CLSI microdilution method; format: functional
Staphylococcus aureus [7] = assay: Antibacterial activity against Staphylococcus aureus 1199B norA++ and A116E GrlA mutation by M7-A7 CLSI microdilution method; format: functional
Staphylococcus aureus [8] = assay: Potentiation of ciprofloxacin-antibacterial activity against wild-type Staphylococcus aureus ATCC 25923 assessed as reduction in ciprofloxacin MIC by M7-A7 CLSI microdilution method; format: functional, organism-based
[9] = biological target: T1, Quinolone resistance protein NorA (Staphylococcus aureus); assay: Inhibition of NorA in Staphylococcus aureus 1199B norA++ and A116E GrlA mutation assessed as reduction in ciprofloxacin MIC at 100 ug/mL
[10] = biological target: T1, Quinolone resistance protein NorA (Staphylococcus aureus); assay: Inhibition of NorA in Staphylococcus aureus K2378 bearing norA++ efficient mutation assessed as reduction in ciprofloxacin MIC at 12.5 ug/mL
[11] = biological target: T1, Quinolone resistance protein NorA (Staphylococcus aureus); assay: Inhibition of wild-type norA expressing Staphylococcus aureus 1199 assessed as reduction in ciprofloxacin MIC
[12] = biological target: T1, Quinolone resistance protein NorA (Staphylococcus aureus); assay: Inhibition of NorA in Staphylococcus aureus K2378 bearing norA++ efficient mutation assessed as reduction in ciprofloxacin MIC at 6.25 ug/mL
[13] = biological target: T1, Quinolone resistance protein NorA (Staphylococcus aureus); assay: Inhibition of NorA in Staphylococcus aureus 1199B norA++ and A116E GrlA mutation assessed as reduction in ciprofloxacin MIC at >=12.5 ug/mL
[14] = biological target: T2, Quinolone resistance protein NorA (Staphylococcus aureus, UniProt P0A0J7); assay: Inhibition of NorA in Staphylococcus aureus 1199B assessed as inhibition of ethidium bromide efflux dose response curve based fluorometric assay
T2 sequence (P0A0J7 whole entry): T1 sequence (whole entry)
Method in brief: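 Fluorometric EtBr efflux (loss of EtBr) from S. aureus SA-1199B (norA-overexpressing); dose-response curves built to assess activity at concentrations below the 50 μM screening level; duplicate experiments, result expressed as mean total efflux over a 5 min time course; IC50 derived from the curves.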

Staphylococcus aureus [15] = assay: Potentiation of ciprofloxacin-antibacterial activity against Staphylococcus aureus K1902 bearing norA-deficient mutation assessed as reduction in ciprofloxacin MIC at 0.78 ug/mL by M7-A7 CLSI microdilution method; format: functional
Staphylococcus aureus [16] = assay: Potentiation of ciprofloxacin-antibacterial activity against Staphylococcus aureus K1902 bearing norA-deficient mutation assessed as reduction in ciprofloxacin MIC at >25 ug/mL by M7-A7 CLSI microdilution method; format: functional
[17] = biological target: T1, Quinolone resistance protein NorA (Staphylococcus aureus); assay: Inhibition of NorA in Staphylococcus aureus 1199B norA++ and A116E GrlA mutation assessed as reduction in ciprofloxacin MIC at 50 ug/mL
[18] = biological target: T1, Quinolone resistance protein NorA (Staphylococcus aureus); assay: Inhibition of NorA in Staphylococcus aureus K2378 bearing norA++ efficient mutation assessed as reduction in ciprofloxacin MIC at 1.56 ug/mL
[19] = biological target: T1, Quinolone resistance protein NorA (Staphylococcus aureus); assay: Inhibition of NorA in Staphylococcus aureus K2378 bearing norA++ efficient mutation assessed as reduction in ciprofloxacin MIC at 3.13 ug/mL
[20] = biological target: T1, Quinolone resistance protein NorA (Staphylococcus aureus); assay: Inhibition of NorA in Staphylococcus aureus 1199B norA++ and A116E GrlA mutation assessed as reduction in ciprofloxacin MIC at >12.5 ug/mL
[21] = biological target: T1, Quinolone resistance protein NorA (Staphylococcus aureus); details: 1199B, 25 ug/mL

| Compound | inhibition [1] | MIC (Staphylococcus aureus [2]) | MIC (Staphylococcus aureus [3]) | MIC (Staphylococcus aureus [4]) | MIC (Staphylococcus aureus [5]) | MIC (Staphylococcus aureus [6]) | MIC (Staphylococcus aureus [7]) | Activity (Staphylococcus aureus [8]) | inhibition [11] | also measured |
| --- | --- | --- | --- | --- | --- | --- | --- | --- | --- | --- |
| CCCOc1ccc(-c2cc(O)c3ccccc3n2)cc1 | 0% | – | – | – | – | – | – | – | – | – |
| CCN(CC)CCOc1cc(-c2ccc(OCCN3CCCCC3)cc2)nc2ccccc12 | – | > 223 µM | 100 µg/mL (≈ 223 µM) | 100 µg/mL (≈ 223 µM) | 100 µg/mL (≈ 223 µM) | > 100 µg/mL | > 100 µg/mL | inactive | inactive | inhibition [9]: inactive; fold change (FC) [10]: 4 |
| CCCOc1ccc(-c2cc(OCCN3CCCCC3)c3ccccc3n2)cc1 | – | 256 µM (≈ 100 µg/mL) | 100 µg/mL (≈ 256 µM) | 50 µg/mL (≈ 128 µM) | 50 µg/mL (≈ 128 µM) | 100 µg/mL (≈ 256 µM) | 100 µg/mL (≈ 256 µM) | inactive | inactive | fold change (FC) [12]: 16; fold change (FC) [13]: 16; IC50 [14]: 7 µM; fold change (FC) (Staphylococcus aureus [15]): 4; fold change (FC) (Staphylococcus aureus [16]): 8 |
| CCCOc1ccc(-c2cc(=O)c3ccccc3n2CCN2CCCCC2)cc1 | – | > 256 µM | > 100 µg/mL | > 100 µg/mL | > 100 µg/mL | > 100 µg/mL | > 100 µg/mL | inactive | inactive | inhibition [17]: inactive; fold change (FC) [18]: 4 |
| Cn1c(-c2ccccc2)cc(=O)c2cc(O)c(O)cc21 | 0% | – | – | – | – | – | – | – | – | – |
| CCCOc1ccc(-c2cc(OCCN(CC)CC)c3ccccc3n2)cc1 | – | > 241 µM | 100 µg/mL (≈ 264 µM) | 50 µg/mL (≈ 132 µM) | 50 µg/mL (≈ 132 µM) | > 100 µg/mL | > 100 µg/mL | inactive | inactive | fold change (FC) [19]: 16; fold change (FC) [20]: 8; IC50 [14]: 7 µM; fold change (FC) (Staphylococcus aureus [15]): 4; fold change (FC) (Staphylococcus aureus [16]): 8 |
| COc1cc2c(=O)cc(-c3ccc(O)cc3)n(C)c2cc1OC | 0% | – | – | – | – | – | – | – | – | – |
| Fc1ccc([C@@H]2CCNC[C@H]2COc2ccc3c(c2)OCO3)cc1 [PAROXETINE] | 89.7% | > 303 µM | > 100 µg/mL | > 100 µg/mL | 100 µg/mL (≈ 304 µM) | > 100 µg/mL | > 100 µg/mL | inactive | inactive | IC50 [14]: 7 µM; inhibition [21]: inactive |
| Cn1c(-c2ccc(O)cc2)cc(=O)c2cc(O)c(O)cc21 | 0% | – | – | – | – | – | – | – | – | – |
| COC(=O)[C@H]1[C@H]2C[C@@H]3c4[nH]c5cc(OC)ccc5c4CCN3C[C@H]2C[C@@H](OC(=O)c2cc(OC)c(OC)c(OC)c2)[C@@H]1OC [RESERPINE] | – | > 164 µM | > 100 µg/mL | > 100 µg/mL | > 100 µg/mL | > 100 µg/mL | > 100 µg/mL | inactive | inactive | IC50 [14]: 7 µM |

Continued, in another order:

| inhibition [1] | Compound | MIC (Staphylococcus aureus [2]) | MIC (Staphylococcus aureus [3]) | MIC (Staphylococcus aureus [4]) | MIC (Staphylococcus aureus [5]) | MIC (Staphylococcus aureus [6]) | MIC (Staphylococcus aureus [7]) | Activity (Staphylococcus aureus [8]) | inhibition [11] | also measured |
| --- | --- | --- | --- | --- | --- | --- | --- | --- | --- | --- |
| 33.9% | CCCOc1ccc(-c2cc(=O)c3ccccc3n2C)cc1 | – | – | – | – | – | – | – | – | – |
| 0% | CCCOc1ccc(-c2cc(=O)c3cc(OC)c(OC)cc3n2C)cc1 | – | – | – | – | – | – | – | – | – |
| 0% | COc1ccc(-c2cc(=O)c3ccccc3n2C)cc1 | – | – | – | – | – | – | – | – | – |
| 0% | Cn1c(-c2ccc(O)cc2)cc(=O)c2ccccc21 | – | – | – | – | – | – | – | – | – |
| 0% | Cn1c(-c2ccc(OCCN3CCOCC3)cc2)cc(=O)c2ccccc21 | – | – | – | – | – | – | – | – | – |
| 63.7% | CCCOc1ccc(-c2cc(OC)c3ccccc3n2)cc1 | – | – | – | – | – | – | – | – | – |
